Test results taken from ChEMBL document CHEMBL1154089, “Novel N-(3-carboxyl-9-benzyl-beta-carboline-1-yl)ethylamino acids: synthesis, anti-tumor evaluation, intercalating determination, 3D QSAR analysis and docking investigation” (Eur J Med Chem, 2009).
The source made the active and inactive calls. The rule behind the calls is not given here.

Assays:
HepG2 = experiment: Cytotoxicity against human HepG2 cells after 48 hrs by MTT assay; assay type: functional, cell-based; conditions: HepG2, 48 h
How it was run: (§1)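 Cells grown in DMEM or RPMI-1640 with 10% FBS plus penicillin/streptomycin. Seeded at 5 × 10^4 cells/ml and given 4 h at 37 °C in 5% CO2 before the medium was replaced with compound (0.1–400 µM, DMSO vehicle; vehicle control 1% DMSO). After 48 h, MTT added (final 0.5 mg/ml) for 4 h. Formazan dissolved in DMSO and read at 570 nm. IC50 is the concentration giving 50% growth inhibition.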

Mus musculus [1] = experiment: Toxicity in ICR mouse assessed as twitch at > 500 mg/kg, ip after 7 days; assay type: organism-based; set-up: dose 500 mg/kg, route intraperitoneal; conditions: in vivo, 168 h
How it was run: (§2)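 Mice fasted overnight with free access to water, then given a single i.p. injection of 150, 300 or 500 mg/kg in 0.2 ml of 0.9% saline. Groups of 12 (six male, six female). Animals were watched continuously for up to 7 days for abnormal behaviour (tremor, twitch, jumping, tetanus, supination) or death. They were sacrificed on day 7, and heart, liver and kidneys were checked macroscopically. LD50 was estimated graphically.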

Mus musculus [2] = experiment: Toxicity in mouse S180 cells xenografted in ICR mouse assessed as increase in body weight at 89 umol/kg, ip administered 24 hrs after tumor implantation once daily for 7 consecutive days measured after 24 hrs last post dose; assay type: organism-based, CCRF S-180; conditions: in vivo
How it was run: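 S180-bearing male ICR mice, n = 12 per group, given 89 µmol/kg i.p. daily in 0.2 ml 0.9% saline for 7 days, starting 24 h after s.c. implantation. Animals weighed daily. Result expressed as body-weight increase from the start of treatment, in g, mean ± SD.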

CCRF S-180 [3] = experiment: Antitumor activity against mouse S180 cells xenografted in ICR mouse assessed as inhibition of tumor growth at 89 umol/kg, ip administered 24 hrs after tumor implantation once daily for 7 consecutive days measured after 24 hrs last post dose; assay type: functional; conditions: CCRF S-180, ip
How it was run: (§3)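 S180 solid tumors in male ICR mice (10–12 weeks), 1 × 10^7 cells s.c. at the right armpit. Mice randomized at 24 h, n = 12 per group, and dosed i.p. daily in 0.2 ml 0.9% saline for 7 days. Tumors weighed 24 h after the final dose. Inhibition (%) = [(A − B)/A] × 100, where A is the mean tumor weight of saline controls and B is the mean of the treated group.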

Mus musculus [4] = experiment: Toxicity in ICR mouse assessed as tremor at > 500 mg/kg, ip after 7 days; assay type: organism-based; set-up: dose 500 mg/kg, route intraperitoneal; conditions: in vivo, 168 h; how it was run: as §2
[5] = Cytotoxicity against human MES-SA cells after 48 hrs by MTT assay; assay type: functional, cell-based; how it was run: as §1
CCRF S-180 [6] = experiment: Antitumor activity against mouse S180 cells xenografted in ICR mouse assessed as decrease in tumor weight at 0.89 umol/kg, ip administered 24 hrs after tumor implantation once daily for 7 consecutive days measured after 24 hrs last post dose; assay type: functional
How it was run: (§4)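 Male ICR mice, 10–12 weeks old. Solid tumors from 1 × 10^7 viable S180 ascites cells in 0.2 ml 0.9% saline, injected s.c. at the right armpit. Random allocation at 24 h, 12 per group. Dosed i.p. daily in 0.2 ml 0.9% saline for 7 days. Saline-only negative control; cytarabine 89 µmol/kg positive control. Tumors excised and weighed 24 h after the last dose. ANOVA used for statistics.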

Mus musculus [7] = experiment: Toxicity in ICR mouse assessed as liver necropsy at > 500 mg/kg, ip after 7 days; assay type: organism-based; set-up: dose 500 mg/kg, route intraperitoneal; conditions: in vivo, 168 h; how it was run: as §2
Mus musculus [8] = experiment: Toxicity in ICR mouse assessed as supination at > 500 mg/kg, ip after 7 days; assay type: organism-based; set-up: dose 500 mg/kg, route intraperitoneal; conditions: in vivo, 168 h; how it was run: as §2
Mus musculus [9] = experiment: Toxicity in ICR mouse assessed as heart necropsy at > 500 mg/kg, ip after 7 days; assay type: organism-based; set-up: dose 500 mg/kg, route intraperitoneal; conditions: in vivo, 168 h; how it was run: as §2
Mus musculus [10] = experiment: Toxicity in ICR mouse assessed as jumping at > 500 mg/kg, ip after 7 days; assay type: organism-based; set-up: dose 500 mg/kg, route intraperitoneal; conditions: in vivo, 168 h; how it was run: as §2
Mus musculus [11] = experiment: Toxicity in mouse S180 cells xenografted in ICR mouse assessed as spleen index at 89 umol/kg, ip administered 24 hrs after tumor implantation once daily for 7 consecutive days measured after 24 hrs last post dose; assay type: organism-based, CCRF S-180; conditions: in vivo
How it was run: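 S180-bearing male ICR mice (n = 12) received 89 µmol/kg i.p. daily in 0.2 ml saline for 7 days. Killed under ether 24 h after the last dose; spleens excised and weighed. Spleen index given as mean ± SD, […] body weight.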

CCRF S-180 [12] = experiment: Antitumor activity against mouse S180 cells xenografted in ICR mouse assessed as decrease in tumor weight at 0.0089 umol/kg, ip administered 24 hrs after tumor implantation once daily for 7 consecutive days measured after 24 hrs last post dose; assay type: functional; how it was run: as §4
Mus musculus [13] = experiment: Toxicity in ICR mouse assessed as kidneys necropsy at > 500 mg/kg, ip after 7 days; assay type: organism-based, Kidney; set-up: dose 500 mg/kg, route intraperitoneal; conditions: in vivo, 168 h; how it was run: as §2
CCRF S-180 [14] = experiment: Antitumor activity against mouse S180 cells xenografted in ICR mouse assessed as decrease in tumor weight at 89 umol/kg, ip administered 24 hrs after tumor implantation once daily for 7 consecutive days measured after 24 hrs last post dose; assay type: functional; how it was run: as §4
Mus musculus [15] = experiment: Toxicity in ICR mouse assessed as tetanus at > 500 mg/kg, ip after 7 days; assay type: organism-based; set-up: dose 500 mg/kg, route intraperitoneal; conditions: in vivo, 168 h; how it was run: as §2
Mus musculus [16] = experiment: Toxicity in ICR mouse assessed as death at > 500 mg/kg, ip after 7 days; assay type: organism-based; set-up: dose 500 mg/kg, route intraperitoneal; conditions: in vivo, 168 h; how it was run: as §2
CCRF S-180 [17] = experiment: Antitumor activity against mouse S180 cells xenografted in ICR mouse assessed as inhibition of tumor growth at > 89 umol/kg, ip administered 24 hrs after tumor implantation once daily for 7 consecutive days measured after 24 hrs last post dose; assay type: functional, organism-based
CCRF S-180 [18] = experiment: Antitumor activity against mouse S180 cells xenografted in ICR mouse assessed as inhibition of tumor growth at 0.0089 umol/kg, ip administered 24 hrs after tumor implantation once daily for 7 consecutive days measured after 24 hrs last post dose; assay type: functional; conditions: CCRF S-180, ip; how it was run: as §3
HL-60 = experiment: Cytotoxicity against human HL60 cells after 48 hrs by MTT assay; assay type: functional, cell-based; conditions: HL-60, 48 h; how it was run: as §1
HeLa = experiment: Cytotoxicity against human HeLa cells after 48 hrs by MTT assay; assay type: functional, cell-based; how it was run: as §1
CCRF S-180 [19] = experiment: Antitumor activity against mouse S180 cells xenografted in ICR mouse assessed as inhibition of tumor growth at 0.89 umol/kg, ip administered 24 hrs after tumor implantation once daily for 7 consecutive days measured after 24 hrs last post dose; assay type: functional; conditions: CCRF S-180, ip; how it was run: as §3
[20] = Cytotoxicity against human H1299 cells after 48 hrs by MTT assay; assay type: functional, cell-based; conditions: NCI-H1299, 48 h; how it was run: as §1

C[C@H](NCCc1nc(C(=O)O)cc2c3ccccc3n(Cc3ccccc3)c12)C(=O)O
IC50 (HepG2): 242 µM
Activity (Mus musculus [1]): Non-toxic
Activity (Mus musculus [2]): 12.92 g
inhibition in vivo at 89 µmol/kg (CCRF S-180 [3]): 55.2%
Activity (Mus musculus [4]): Non-toxic
IC50 [5]: 120 µM
Activity (CCRF S-180 [6]): 1.22 g
Activity (Mus musculus [7]): Non-toxic
Activity (Mus musculus [8]): Non-toxic
Activity (Mus musculus [9]): Non-toxic
Activity (Mus musculus [10]): Non-toxic
Activity (Mus musculus [11]): 13.3 mg/g
Activity (CCRF S-180 [12]): 1.64 g
Activity (Mus musculus [13]): Non-toxic
Activity (CCRF S-180 [14]): 0.74 g
Activity (Mus musculus [15]): Non-toxic
Activity (Mus musculus [16]): Non-toxic
Activity (CCRF S-180 [17]): Active
inhibition in vivo at 0.0089 µmol/kg (CCRF S-180 [18]): 1.5%
IC50 (HL-60): 28.1 µM
IC50 (HeLa): 122 µM
inhibition in vivo at 0.89 µmol/kg (CCRF S-180 [19]): 25.6%
IC50 [20]: 81.8 µM
